Assay results reported in ChEMBL document CHEMBL3797137, “New ligands of the ghrelin receptor based on the 1,2,4-triazole scaffold by introduction of a second chiral center” (Bioorg Med Chem Lett, 2016).
Calls of active or inactive are those of the source. No cut-off for these calls is given here.

Assays:
[1] = molecular target: T1, Growth hormone secretagogue receptor type 1 (Homo sapiens, UniProt Q92847); test: Antagonist activity at human GHS-R1a transfected in CHO cells assessed as inhibition of ghrelin-induced intracellular calcium mobilization measured over 60 secs by fluo-4AM dye-based fluorometric method; format: functional, cell-based
[2] = molecular target: T1, Growth hormone secretagogue receptor type 1; test: Antagonist activity at human GHS-R1a transfected in mouse LTK cells after 6 hrs by CRE/luciferase reporter gene assay in presence of ghrelin and rolipram; format: functional, cell-based
Method in brief: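 Mouse LTK- cells stably carrying a CMV minimal promoter–3×CRE–luciferase construct, incubated 6 h with rolipram, saturating ghrelin and varied compound concentrations. Cells were then lysed and luminescence read. IC50 fitted from the curves.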

[3] = molecular target: T1, Growth hormone secretagogue receptor type 1; test: Displacement of [125I]-His9-ghrelin from human GHS-R1a transfected in pig LLC PK-1 cell membranes after 60 mins by gamma counting method
Method in brief: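 Competition binding on membranes from LLC PK-1 cells transfected with GHS-R1a, using 0.3 nM ¹²⁵I-His9-ghrelin against increasing compound concentrations. Ki derived from the binding curves.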

[4] = molecular target: T1, Growth hormone secretagogue receptor type 1; test: Partial agonist activity at human GHS-R1a expressed in HEK293T cells at 10^-5 M after 45 mins by HTRF-based IP3 turnover assay; format: functional, cell-based; conditions: HEK-293T
[5] = molecular target: T1, Growth hormone secretagogue receptor type 1; test: Antagonist activity at human GHS-R1a expressed in HEK293T cells assessed as inhibition of ghrelin-induced stimulation at 10^-5 M after 45 mins by HTRF-based IP3 turnover assay; format: functional, cell-based; conditions: HEK-293T
[6] = molecular target: T1, Growth hormone secretagogue receptor type 1; test: Agonist activity at human GHS-R1a expressed in HEK293T cells after 45 mins by HTRF-based IP3 turnover assay; format: functional, cell-based, HEK-293T; conditions: for Emax: HEK-293T
[7] = molecular target: T1, Growth hormone secretagogue receptor type 1; test: Competitive binding affinity to human SNAP-tagged GHS-R1a expressed in HEK293T cells incubated at 4 degC for 3 hrs or at room temperature for 1 hr by Tag-lite assay; format: cell-based, HEK-293T
Method in brief: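 Tag-lite binding measured by FRET between terbium cryptate attached to SNAP-tag-fused GHS-R1a and a red fluorescent high-affinity ghrelin ligand. Ki obtained from the fluorescent binding data.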

[8] = molecular target: T1, Growth hormone secretagogue receptor type 1; test: Antagonist activity at human GHS-R1a expressed in HEK293T cells assessed as inhibition of ghrelin-induced stimulation after 45 mins by HTRF-based IP3 turnover assay; format: functional, cell-based; conditions: HEK-293T
[9] = molecular target: T1, Growth hormone secretagogue receptor type 1; test: Inverse agonist activity at human GHS-R1a expressed in HEK293T cells after 45 mins by HTRF-based IP3 turnover assay; format: functional, cell-based, HEK-293T; conditions: for Emax: HEK-293T

T1 sequence (Q92847 whole entry): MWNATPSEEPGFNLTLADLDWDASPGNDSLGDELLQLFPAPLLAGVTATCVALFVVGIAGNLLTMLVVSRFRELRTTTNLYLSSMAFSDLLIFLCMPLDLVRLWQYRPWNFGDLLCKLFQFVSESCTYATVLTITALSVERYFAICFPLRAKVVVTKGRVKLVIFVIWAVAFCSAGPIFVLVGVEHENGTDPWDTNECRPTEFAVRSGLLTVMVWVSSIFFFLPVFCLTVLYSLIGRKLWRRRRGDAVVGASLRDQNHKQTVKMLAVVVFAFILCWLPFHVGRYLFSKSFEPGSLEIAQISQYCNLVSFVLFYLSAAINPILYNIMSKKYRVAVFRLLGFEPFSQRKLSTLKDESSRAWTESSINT

SMILES | IC50 [1] | IC50 [2] | Ki [3] | Ki [7] | further results
COc1ccc(Cn2c([C@@H](Cc3ccccc3)NC(C)=O)nnc2[C@@H](Cc2c[nH]c3ccccc23)NC(=O)C(C)(C)N)cc1 | 90 nM | 70 nM | 46 nM | – | –
COc1ccc(Cn2c([C@@H](Cc3ccccc3)NC(C)=O)nnc2[C@@H](Cc2c[nH]c3ccccc23)NC(=O)c2ncccc2F)cc1 | 2 nM | 2 nM | 4 nM | – | Activity [4]: Active
COc1ccc(Cn2c([C@@H](Cc3ccccc3)NC(C)=O)nnc2[C@@H](Cc2c[nH]c3ccccc23)NC(=O)CO)cc1 | 2 nM | 8 nM | 0.8 nM | – | inhibition [5]: Active; Activity [4]: Active
COc1ccc(Cn2c([C@@H](Cc3c[nH]c4ccccc34)NC(C)=O)nnc2[C@@H](Cc2c[nH]c3ccccc23)NC(=O)c2ccccn2)cc1 | 3 nM | 2 nM | 9 nM | – | –
COc1ccc(Cn2c([C@@H](Cc3ccccc3)NC=O)nnc2[C@@H](Cc2c[nH]c3ccccc23)NC(=O)C(C)(C)N)cc1 | 43 nM | 113 nM | 59 nM | – | –
COc1ccc(Cn2c([C@@H](Cc3c[nH]c4ccccc34)NC(C)=O)nnc2[C@@H](Cc2c[nH]c3ccccc23)NC(=O)[C@@H](N)CCCCN)cc1 | – | – | – | 2.5 nM | EC50 [6]: 4 nM; Emax [6]: 89%
COc1ccc(Cn2c([C@@H](Cc3ccccc3)NC(C)=O)nnc2[C@@H](Cc2c[nH]c3ccccc23)NC(=O)c2cc(F)cc(F)n2)cc1 | 4 nM | 4 nM | 11 nM | – | Activity [4]: Active
COc1ccc(Cn2c([C@@H](N)Cc3c[nH]c4ccccc34)nnc2[C@@H](Cc2c[nH]c3ccccc23)NC(=O)C(C)(C)N)cc1 | > 1000 nM | > 1000 nM | > 1000 nM | – | –
COc1ccc(Cn2c([C@H](Cc3c[nH]c4ccccc34)NC(C)=O)nnc2[C@@H](Cc2c[nH]c3ccccc23)NC(=O)c2ccccn2)cc1 | 190 nM | 100 nM | 62 nM | – | –
COc1ccc(Cn2c([C@H](Cc3c[nH]c4ccccc34)NC(C)=O)nnc2[C@@H](Cc2c[nH]c3ccccc23)NC(=O)C(C)(C)N)cc1 | > 1000 nM | > 1000 nM | > 1000 nM | – | –
COC(=O)[C@H](CC(C)C)NC(=O)C(CC(C)C)C(=O)N[C@H](Cc1c[nH]c2ccccc12)c1nnc([C@@H](Cc2c[nH]c3ccccc23)NC(=O)[C@@H](N)CCCCN)n1Cc1ccc(OC)cc1 (stereo not given in full) | – | – | – | 220 nM | EC50 [6]: 82 nM; Emax [6]: 82%
COc1ccc(Cn2c([C@@H](Cc3c[nH]c4ccccc34)NC(=O)CO)nnc2[C@@H](Cc2c[nH]c3ccccc23)NC(=O)[C@H](CC(C)C)NC(=O)[C@H](CC(C)C)NC(C)=O)cc1 | – | – | – | 3 nM | Emax [8]: 0%
COc1ccc(Cn2c([C@@H](Cc3ccccc3)NC(C)=O)nnc2[C@@H](Cc2c[nH]c3ccccc23)NC(=O)c2ccccn2)cc1 | – | – | – | – | Activity [4]: Active
COc1ccc(Cn2c([C@@H](N)Cc3ccccc3)nnc2[C@@H](Cc2c[nH]c3ccccc23)NC(=O)c2ccccn2)cc1 | 150 nM | 320 nM | 62 nM | – | –
COc1ccc(Cn2c([C@@H](Cc3ccccc3)NC(C)=O)nnc2[C@@H](Cc2c[nH]c3ccccc23)NC(=O)C2=CCCCO2)cc1 | 4 nM | 3 nM | 9 nM | – | Activity [4]: Active
COC(=O)C(CC(C)C)C(=O)N[C@H](Cc1c[nH]c2ccccc12)c1nnc([C@@H](Cc2c[nH]c3ccccc23)NC(=O)[C@@H](N)CCCCN)n1Cc1ccc(OC)cc1 (mixture of isomers) | – | – | – | 17 nM | EC50 [6]: 20 nM; Emax [6]: 81%
COc1ccc(Cn2c([C@@H](Cc3ccccc3)NC(C)=O)nnc2[C@@H](Cc2c[nH]c3ccccc23)NC(=O)[C@@H]2CNCCO2)cc1 | 3 nM | 9 nM | 2 nM | – | Activity [4]: Active

SMILES | IC50 [1] | IC50 [2] | Ki [3] | Ki [7] | further results
COc1ccc(Cn2c([C@@H](Cc3ccccc3)NC=O)nnc2[C@@H](Cc2c[nH]c3ccccc23)NC(=O)c2ccccn2)cc1 | 3 nM | 8 nM | 8 nM | – | Activity [4]: Active
COc1ccc(Cn2c([C@H](N)Cc3ccccc3)nnc2[C@@H](Cc2c[nH]c3ccccc23)NC(=O)C(C)(C)N)cc1 | 135 nM | 115 nM | 154 nM | – | –
COc1ccc(Cn2c([C@@H](Cc3c[nH]c4ccccc34)NC=O)nnc2[C@@H](Cc2c[nH]c3ccccc23)NC(=O)C(C)(C)N)cc1 | 33 nM | 60 nM | 46 nM | – | –
COc1ccc(Cn2c([C@H](N)Cc3ccccc3)nnc2[C@@H](Cc2c[nH]c3ccccc23)NC(=O)c2ccccn2)cc1 | 4 nM | 7 nM | 18 nM | – | –
CC(C)C[C@H](NC(=O)[C@H](CC(C)C)NC(=O)[C@@H](Cc1c[nH]c2ccccc12)NC(=O)[C@H](Cc1ccccc1)NC(=O)[C@@H](Cc1c[nH]c2ccccc12)NC(=O)[C@@H](N)CCCCN)C(N)=O | – | – | – | 255 nM | EC50 [9]: 100 nM; Emax [9]: -55%
COc1ccc(Cn2c([C@@H](Cc3c[nH]c4ccccc34)NC(=O)[C@H](CC(C)C)NC(=O)[C@H](CC(C)C)NC(C)=O)nnc2[C@@H](Cc2c[nH]c3ccccc23)NC(=O)[C@@H](N)CCCCN)cc1 | – | – | – | 110 nM | EC50 [9]: 70 nM; Emax [9]: -37%
COc1ccc(Cn2c([C@H](Cc3ccccc3)NC(C)=O)nnc2[C@@H](Cc2c[nH]c3ccccc23)NC(=O)C(C)(C)N)cc1 | > 1000 nM | > 1000 nM | > 1000 nM | – | –
COc1ccc(Cn2c([C@@H](Cc3c[nH]c4ccccc34)NC(C)=O)nnc2[C@@H](Cc2c[nH]c3ccccc23)NC(=O)C(C)(C)N)cc1 | – | 22 nM | 12 nM | – | –
COc1ccc(Cn2c([C@@H](N)Cc3ccccc3)nnc2[C@@H](Cc2c[nH]c3ccccc23)NC(=O)C(C)(C)N)cc1 | > 1000 nM | > 1000 nM | > 1000 nM | – | –
COc1ccc(Cn2c([C@@H](Cc3c[nH]c4ccccc34)NC(=O)C(CC(C)C)C(=O)N[C@@H](CC(C)C)C(N)=O)nnc2[C@@H](Cc2c[nH]c3ccccc23)NC(=O)[C@@H](N)CCCCN)cc1 (mixture of isomers) | – | – | – | 210 nM | EC50 [6]: 170 nM; Emax [6]: 60%
COc1ccc(Cn2c([C@@H](Cc3c[nH]c4ccccc34)NC=O)nnc2[C@@H](Cc2c[nH]c3ccccc23)NC(=O)[C@@H](N)CCCCN)cc1 | – | – | – | 8 nM | EC50 [6]: 10 nM; Emax [6]: 89%
COc1ccc(Cn2c([C@H](N)Cc3c[nH]c4ccccc34)nnc2[C@@H](Cc2c[nH]c3ccccc23)NC(=O)C(C)(C)N)cc1 | 90 nM | 130 nM | 131 nM | – | –
COc1ccc(Cn2c([C@@H](Cc3c[nH]c4ccccc34)NC(=O)[C@H](CC(C)C)NC(=O)[C@H](CC(C)C)NC(C)=O)nnc2[C@@H](Cc2c[nH]c3ccccc23)NC(=O)C(C)(C)O)cc1 | – | – | – | 3 nM | EC50 [6]: 74 nM; Emax [6]: 75%
COc1ccc(Cn2c(C(Cc3c[nH]c4ccccc34)NC(=O)C3CCNCC3)nnc2[C@@H](Cc2c[nH]c3ccccc23)NC(=O)C(CC(C)C)NC(=O)C(CC(C)C)NC(C)=O)cc1 (single isomer, unassigned) | – | – | – | 2 nM | EC50 [6]: 4.4 nM; Emax [6]: 108%
COc1ccc(Cn2c([C@H](Cc3c[nH]c4ccccc34)NC=O)nnc2[C@@H](Cc2c[nH]c3ccccc23)NC(=O)c2ccccn2)cc1 | 1200 nM | 410 nM | 154 nM | – | –
COc1ccc(Cn2c([C@@H](Cc3c[nH]c4ccccc34)NC(=O)[C@H](CC(C)C)NC(=O)[C@H](CC(C)C)NC(C)=O)nnc2[C@@H](Cc2c[nH]c3ccccc23)NC(=O)C(C)(C)N)cc1 | – | – | – | 30 nM | EC50 [6]: 0.8 nM; Emax [6]: 80%
COc1ccc(Cn2c([C@H](Cc3c[nH]c4ccccc34)NC(=O)[C@H]3CNCCO3)nnc2[C@@H](Cc2c[nH]c3ccccc23)NC(=O)[C@@H](CC(C)C)NC(=O)[C@@H](CC(C)C)NC(C)=O)cc1 (stereo in doubt) | – | – | – | 50 nM | EC50 [6]: 60 nM; Emax [6]: 75%
